From ChEMBL document CHEMBL1649306, “Arylimidamide DB766, a potential chemotherapeutic candidate for Chagas' disease treatment” (Antimicrob Agents Chemother, 2010)
Active and inactive are the calls of the source. No cut-off for these calls is given here.

Key:
Trypanosoma cruzi [1] = assay: Antitrypanosomal activity against bloodstream forms of Trypanosoma cruzi Y after 24 hrs by light microscopy in presence of 50% mouse blood; assay type: functional, organism-based
How it was run: (§1)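 Bloodstream trypomastigotes kept at 4°C for 24 h in freshly isolated 50% mouse blood with serial dilutions (up to 32 μM). Motile live parasites counted in a Neubauer chamber by light microscopy; IC50 calculated as concentration reducing parasite number by 50%.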

Trypanosoma cruzi [2] = assay: Antitrypanosomal activity against bloodstream forms of Trypanosoma cruzi YuYu after 24 hrs by light microscopy in presence of 50% mouse blood; assay type: functional, organism-based; how it was run: as §1
Trypanosoma cruzi [3] = assay: Antitrypanosomal activity against bloodstream forms of Trypanosoma cruzi Columbian after 24 hrs by light microscopy in presence of 50% mouse blood; assay type: functional, organism-based; how it was run: as §1
Trypanosoma cruzi [4] = assay: Antitrypanosomal activity against bloodstream forms of Trypanosoma cruzi CL after 24 hrs by light microscopy in presence of 50% mouse blood; assay type: functional, organism-based; how it was run: as §1
Mus musculus [5] = assay: Toxicity in […](H-2k) mouse assessed as effect on creatine kinase level at 100 mg/kg/day, po; assay type: organism-based; design: route oral; settings: in vivo
Trypanosoma cruzi [6] = assay: Antitrypanosomal activity against Trypanosoma cruzi Y infected in Swiss-Webster mouse assessed as decrease in parasite-induced weight loss at 100 mg/kg/day, ip administered 5 days post-infection for 10 consecutive days measured on day 120; assay type: functional, organism-based
How it was run: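 Body weight of infected, treated mice followed from 0 to 120 dpi.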

Mus musculus [7] = assay: Cardiotoxicity in […] mouse assessed as effect on heart rate level at 100 mg/kg/day, po; assay type: toxicity, organism-based; design: route oral; settings: in vivo
How it was run: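 Colombian strain, 5 × 10³ bloodstream forms i.p. into male C3H/He mice; 100 mg/kg/day given i.p. or by gavage (0.1 ml) daily for 10 doses from parasitemia onset. Mice sedated with diazepam (20 mg/kg i.p.), supine; eight-lead ECG from subcutaneous limb needle electrodes plus precordial lead II. Signal-averaged ECG; heart rate as beats per minute.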

Trypanosoma cruzi [8] = assay: Antitrypanosomal activity against Trypanosoma cruzi Y bloodstream forms infected in Swiss-Webster mouse assessed as decrease in parasite load at 100 mg/kg/day, po administered 5 days postinfection for 10 alternate days measured after 31 days; assay type: functional; design: scale not given: the % may be the effect or the level left
How it was run: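 Male Swiss mice infected with 10^4 Y strain bloodstream forms and treated every other day with 100 mg/kg/day, reference drug by gavage. Parasitemia measured by the Pizzi-Brener method.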

Mus musculus [9] = assay: Cytotoxicity against Swiss-Webster mouse assessed as effect on creatine kinase at 100 mg/kg/day measured after 14 days postinfection; assay type: organism-based; settings: in vivo, 336 h
Mus musculus [10] = assay: Hepatotoxicity against Swiss-Webster mouse assessed as GPT at 100 mg/kg/day measured after 14 days postinfection; assay type: toxicity, organism-based; settings: in vivo, 336 h
[11] = Toxicity in […](H-2k) mouse assessed as mortality at cumulative dose of 100 mg/kg, po measured after 48 hrs; assay type: organism-based; design: dose 100 mg/kg, route oral; settings: in vivo, read-out: Activity
Trypanosoma cruzi [12] = assay: Antitrypanosomal activity against Trypanosoma cruzi Y epimastigotes after 24 hrs by light microscopy; assay type: functional, organism-based
How it was run: (§2)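 Epimastigotes from 5-day exponential cultures, 5 × 10^6 parasites/ml in LIT medium, incubated at 28°C up to 96 h with DB766 0 to 32 μM or Bz 0 to 250 μM. Counted daily in a Neubauer chamber. IC50 averaged from at least three determinations in duplicate.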

Trypanosoma cruzi [13] = assay: Antitrypanosomal activity against Trypanosoma cruzi 855 epimastigotes after 24 hrs by light microscopy; assay type: functional, organism-based; settings: Trypanosoma cruzi, 855, 24 h; how it was run: as §2
Trypanosoma cruzi [14] = assay: Antitrypanosomal activity against Trypanosoma cruzi 875 epimastigotes after 24 hrs by light microscopy; assay type: functional, organism-based; settings: Trypanosoma cruzi, 875, 24 h; how it was run: as §2
Trypanosoma cruzi [15] = assay: Antitrypanosomal activity against Trypanosoma cruzi 956 epimastigotes after 24 hrs by light microscopy; assay type: functional, organism-based; settings: Trypanosoma cruzi, 956, 24 h; how it was run: as §2
Trypanosoma cruzi [16] = assay: Antitrypanosomal activity against Trypanosoma cruzi 958 epimastigotes after 24 hrs by light microscopy; assay type: functional, organism-based; settings: Trypanosoma cruzi, 958, 24 h; how it was run: as §2
Trypanosoma cruzi [17] = assay: Antitrypanosomal activity against Trypanosoma cruzi 960 epimastigotes after 24 hrs by light microscopy; assay type: functional, organism-based; settings: Trypanosoma cruzi, 960, 24 h; how it was run: as §2
Trypanosoma cruzi [18] = assay: Antitrypanosomal activity against Trypanosoma cruzi MS1523 epimastigotes after 24 hrs by light microscopy; assay type: functional, organism-based; settings: MS1523, 24 h; how it was run: as §2
Trypanosoma cruzi [19] = assay: Antitrypanosomal activity against Trypanosoma cruzi RBVIII epimastigotes after 24 hrs by light microscopy; assay type: functional, organism-based; how it was run: as §2
Mus musculus [20] = assay: Toxicity in […](H-2k) mouse assessed as mortality at cumulative dose of 200 mg/kg, ip measured after 48 hrs; assay type: organism-based; design: dose 200 mg/kg, route intraperitoneal; settings: in vivo
How it was run: (§3)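 Uninfected 8–10-week-old female and male Swiss Webster and C3H/He (H-2k) mice injected i.p. on day 1 every 2 h with escalating doses: 5, 15, 30, 50 and 100 mg/kg (cumulative 20, 50, 100, 200 mg/kg). Toxic and subtoxic signs inspected on days 2–3 per OECD guidelines; tolerated dose set at 48 h.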

Mus musculus [21] = assay: Toxicity in female Swiss-Webster mouse assessed as mortality at cumulative dose of 200 mg/kg, ip measured after 48 hrs; assay type: organism-based; design: dose 200 mg/kg, route intraperitoneal; settings: in vivo; how it was run: as §3
Mus musculus [22] = assay: Toxicity in male Swiss-Webster mouse assessed as mortality at cumulative dose of 200 mg/kg, ip measured after 48 hrs; assay type: organism-based; design: dose 200 mg/kg, route intraperitoneal; settings: in vivo; how it was run: as §3
Mus musculus [23] = assay: Toxicity in male Swiss-Webster mouse assessed as weight loss at cumulative dose of 200 mg/kg, ip measured after 48 hrs; assay type: organism-based; design: dose 200 mg/kg, route intraperitoneal; settings: in vivo
How it was run: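 Acute toxicity in 8–10-week-old Swiss Webster mice. i.p. injections every 2 h of 5, 15, 30, 50 and 100 mg/kg (cumulative 200 mg/kg) on day 1. Toxic and subtoxic signs inspected on days 2 and 3 per OECD guidelines; outcome read 48 h after injection.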

Trypanosoma cruzi [24] = assay: Antitrypanosomal activity against Trypanosoma cruzi Y bloodstream forms infected in Swiss-Webster mouse assessed as decrease in parasite load at 100 mg/kg/day, po administered 8 days postinfection measured on day 2; assay type: functional, organism-based
How it was run: (§4)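 Male Swiss mice infected i.p. with 10^4 Y strain bloodstream forms. Given 0.2 ml i.p. at 5 and 8 dpi, or daily for 10 days from 5 dpi; reference drug given by gavage. Parasitemia measured by the Pizzi-Brener method, cumulative mortality checked daily to 120 dpi, n ≥ 6 per group.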

Trypanosoma cruzi [25] = assay: Antitrypanosomal activity against Trypanosoma cruzi Y bloodstream forms infected in Swiss-Webster mouse assessed as survival of mouse at 100 mg/kg/day, ip administered 8 days postinfection measured on day 120; assay type: functional, organism-based; how it was run: as §4
Trypanosoma cruzi [26] = assay: Antitrypanosomal activity against Trypanosoma cruzi Columbian bloodstream forms infected in C3H mouse assessed as decrease in parasite load at 100 mg/kg/day, ip administered 21 days postinfection measured on day 46; assay type: functional, organism-based
How it was run: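 C3H/He mice infected i.p. with 10^2 Colombian strain bloodstream forms. Treatment started at parasitemia onset (21 dpi) with daily doses for 10 treatments, 0.1 ml i.p. Parasitemia measured by the Pizzi-Brener method; n ≥ 6 parasitemic mice per group.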

Mus musculus [27] = assay: Hepatotoxicity in Swiss-Webster mouse assessed as effect on GPT level at 25 mg/kg/day, ip administered 21 days postinfection measured on day 120; assay type: toxicity, organism-based; design: route intraperitoneal; settings: in vivo, 504 h
Mus musculus [28] = assay: Hepatotoxicity in Swiss-Webster mouse assessed as effect on GPT level at 50 mg/kg/day, ip administered 21 days postinfection measured on day 120; assay type: toxicity, organism-based; design: route intraperitoneal; settings: in vivo, 504 h
Mus musculus [29] = assay: Hepatotoxicity in Swiss-Webster mouse assessed as increased GPT level at 100 mg/kg/day, ip administered 21 days postinfection measured on day 120; assay type: toxicity, organism-based; design: route intraperitoneal; settings: in vivo, 504 h
Trypanosoma cruzi [30] = assay: Antitrypanosomal activity against Trypanosoma cruzi Columbian bloodstream forms infected in C3H mouse assessed as survival of mouse at 100 mg/kg/day, po administered 5 days postinfection for 10 consecutive days measured after 31 days; assay type: functional
How it was run: (§5)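 Male C3H/He (H-2k) mice infected i.p. with 5 × 10^3 Colombian-strain bloodstream trypomastigotes; only parasitemia-positive mice grouped (n ≥ 6). DB766 100 mg/kg/day given i.p. (0.1 ml) or by gavage (0.1 ml), daily for 10 treatments. Parasitemia by Pizzi-Brener method; mortality checked daily, expressed as cumulative percentage.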

Trypanosoma cruzi [31] = assay: Antitrypanosomal activity against Trypanosoma cruzi Columbian bloodstream forms infected in C3H mouse assessed as decrease in parasite load at 100 mg/kg/day, ip administered 5 days postinfection for 10 consecutive days measured after 31 days; assay type: functional; design: scale not given: the % may be the effect or the level left; settings: route intraperitoneal
How it was run: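 C3H/He mice infected i.p. with 10^3 or 5 × 10^3 Colombian strain bloodstream forms. Treated daily for 10 days with 0.1 ml i.p. or by gavage, reference drug given by gavage. Parasitemia measured by the Pizzi-Brener method; n ≥ 6 parasitemic mice per group.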

Trypanosoma cruzi [32] = assay: Antitrypanosomal activity against Trypanosoma cruzi Columbian bloodstream forms infected in C3H mouse assessed as survival of mouse at 100 mg/kg/day, ip administered 5 days postinfection for 10 consecutive days measured after 31 days; assay type: functional; settings: route intraperitoneal; how it was run: as §5

Which IC50 (Trypanosoma cruzi [1]) does the source give for `N=C(N)c1ccc(-c2ccc(-c3ccc(C(=N)N)cc3)o2)cc1` [FURAMIDINE] here?
Its IC50 is > 32 µM.

What about the IC50 (Trypanosoma cruzi [2]) of the same compound?
Its IC50 is > 32 µM.

And the IC50 (Trypanosoma cruzi [3])?
Its IC50 is > 32 µM.

What about the IC50 (Trypanosoma cruzi [4]) of the same compound?
The IC50 was > 32 µM.

What does the source list for `O=C(Cn1ccnc1[N+](=O)[O-])NCc1ccccc1` [BENZNIDAZOLE]?
Activity (Mus musculus [5]): 68%; Activity (Trypanosoma cruzi [6]): Active; Activity (Mus musculus [7]): Non-toxic; Activity (Trypanosoma cruzi [8]): 79.4%; Activity (Mus musculus [9]): Non-toxic; Activity (Mus musculus [10]): Non-toxic; mortality at 48 h [11]: 100%; IC50 (Trypanosoma cruzi [12]): 7.65 µM; IC90 (Trypanosoma cruzi [12]): 86.6 µM; IC50 (Trypanosoma cruzi [13]): 12.6 µM; IC90 (Trypanosoma cruzi [13]): 226 µM; IC50 (Trypanosoma cruzi [14]): 7.9 µM; IC90 (Trypanosoma cruzi [14]): 196 µM; IC50 (Trypanosoma cruzi [15]): 3.96 µM; IC90 (Trypanosoma cruzi [15]): 20.4 µM; IC50 (Trypanosoma cruzi [16]): 13.7 µM; IC90 (Trypanosoma cruzi [16]): 58.3 µM; IC50 (Trypanosoma cruzi [17]): 6.44 µM; IC90 (Trypanosoma cruzi [17]): 38.2 µM; IC50 (Trypanosoma cruzi [18]): 5.3 µM; IC90 (Trypanosoma cruzi [18]): 30.6 µM; IC50 (Trypanosoma cruzi [19]): 5.06 µM; IC90 (Trypanosoma cruzi [19]): 35.7 µM; Activity (Mus musculus [20]): Non-toxic; Activity (Mus musculus [21]): Non-toxic; Activity (Mus musculus [22]): Non-toxic; Activity (Mus musculus [23]): 7%; Activity (Trypanosoma cruzi [24]): inactive; Activity (Trypanosoma cruzi [25]): inactive; Activity (Trypanosoma cruzi [26]): inactive; Activity (Mus musculus [27]): Non-toxic; Activity (Mus musculus [28]): Non-toxic; Activity (Mus musculus [29]): Toxic; Activity (Trypanosoma cruzi [30]): 100%; Activity (Trypanosoma cruzi [31]): 100%; Activity (Trypanosoma cruzi [32]): 99%
